Activity calls are given as the source filed them. The calls are words filed in the database; no cut-off is given here.

Data on two molecules can be found in ChEMBL document CHEMBL2029264, “Indole-based fibrates as potential hypolipidemic and antiobesity agents” (J Med Chem, 2012).

The subject of data set [1] is Rattus norvegicus. As to the kind of experiment: Antihyperlipidemic activity in Triton WR-1339-induced hyperlipidemic rat assessed as decrease in plasma total cholesterol level at 100 mg/kg, po relative to control. Type of data set: functional. On the set-up: scale not given: the % may be the effect or the level left. The gist of the method: (§1)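 Triton WR-1339 given to rats to induce hyperlipidemia; oral dosing. Plasma TC, PL, TG in mg/dL; PHLA as […]/h/mL plasma. Mean ± SD of six rats; Triton group compared with control, Triton plus dosed group compared with Triton group.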

The subject of data set [2] is Rattus norvegicus. Put plainly: Antihyperlipidemic activity in Triton WR-1339-induced hyperlipidemic rat assessed as decrease in plasma phospholipid level at 100 mg/kg, po relative to control. Type of data set: functional. On the set-up: scale not given: the % may be the effect or the level left. The gist of the method: as §1
Data set [3] concerns Rattus norvegicus. As to the kind of experiment: Antihyperlipidemic activity in Triton WR-1339-induced hyperlipidemic rat assessed as decrease in plasma phospholipid level at 150 mg/kg, po. The class given is functional. In short, it runs like this: (§2)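 Separate set of Triton WR-1339-induced hyperlipidemic rats, oral doses of 50, 100 and 150 mg/kg. Plasma TC, PL, TG in mg/dL; PHLA as […]/h/mL plasma. Mean ± SD of six rats versus Triton group.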

For data set [4], the system named is Rattus norvegicus. Put plainly: Antihyperlipidemic activity in Triton WR-1339-induced hyperlipidemic rat assessed as increase in PHLA enzyme level at 150 mg/kg, po. The class given is functional. The gist of the method: as §2
In data set [5] the test system is Rattus norvegicus. Put plainly: Antihyperlipidemic activity in Triton WR-1339-induced hyperlipidemic rat assessed as increase in LCAT enzyme level at 100 mg/kg, po. Type of data set: functional. In short, it runs like this: as §1
In data set [6] the test system is Rattus norvegicus. Put plainly: Antihyperlipidemic activity in Triton WR-1339-induced hyperlipidemic rat assessed as increase in LCAT enzyme level at 150 mg/kg, po. The class given is functional. The gist of the method: as §2
In data set [7] the test system is Rattus norvegicus. As to the kind of experiment: Antihyperlipidemic activity in po dosed Triton WR-1339-induced hyperlipidemic rat assessed as decrease in plasma phospholipid level. Type of data set: functional, organism-based. In short, it runs like this: as §1
For data set [8], the system named is Rattus norvegicus. Put plainly: Antihyperlipidemic activity in po dosed Triton WR-1339-induced hyperlipidemic rat assessed as increase in LCAT enzyme level. The class given is functional, organism-based. The gist of the method: as §1
The test system of data set [9] is Rattus norvegicus. As to the kind of experiment: Toxicity in HFD-induced hyperlipidemic Charles Foster rat assessed as decrease in food intake at 100 mg/kg, po administered for 4 weeks. Type of data set: organism-based. On the set-up: dose 100 mg/kg, route oral. The settings on record: in vivo, 672 h. The gist of the method: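 Adult male Charles Foster rats (200−225 g) were kept at 25−26 °C, 50−70% humidity, and a 12/12 h light/dark cycle. They were fed a high-fat diet for 4 weeks to induce hyperlipidemia, then given high-fat diet plus test agent at 100 mg/kg/d for another 4 weeks. Food intake was recorded over the experimental period, with n = 6 per group, and animals were sacrificed after 8 weeks.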

Data set [10] concerns Rattus norvegicus. As to the kind of experiment: Antiobesity activity in HFD-induced hyperlipidemic Charles Foster rat assessed as decrease in food efficacy ratio at 100 mg/kg, po administered for 4 weeks. Type of data set: functional, organism-based. On the set-up: dose 100 mg/kg. In short, it runs like this: (§3)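 Adult male Charles Foster rats given high-fat or normal diet 4 weeks, then diet plus vehicle or daily dosing 4 more weeks, sacrificed at week 8. Body weight gain, food intake, food efficiency ratio (weight gain/food intake over the period), and mesenteric, gonadal, inguinal and perirenal fat-pad weights recorded; mean ± SD, n = 6.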

The test system of data set [11] is Rattus norvegicus. Put plainly: Antiobesity activity in HFD-induced hyperlipidemic Charles Foster rat assessed as decrease in perirenal fat-pad at 100 mg/kg, po administered for 4 weeks. On the set-up: dose 100 mg/kg. The class given is functional, organism-based. In short, it runs like this:
as §3

For data set [12], the system named is Rattus norvegicus. Put plainly: Antihyperlipidemic activity in HFD-induced hyperlipidemic Charles Foster rat assessed as decrease in serum total cholesterol level at 100 mg/kg, po administered for 4 weeks relative to control. Type of data set: functional. On the set-up: scale not given: the % may be the effect or the level left. The gist of the method:
(§4)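 Male Charles Foster rats (200−225 g): high-fat diet 4 weeks, then diet plus daily dosing 4 weeks. Overnight fast, retro-orbital blood in EDTA (3 mg/mL blood), centrifuged to serum. TC, PL, TG in mg/dL; LCAT as nmol cholesterol released/h/L plasma. Mean ± SD; dosed groups compared with high-fat group, P by significance levels.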

In data set [13] the test system is Rattus norvegicus. As to the kind of experiment: Antihyperlipidemic activity in HFD-induced hyperlipidemic Charles Foster rat assessed as decrease in serum phospholipid level at 100 mg/kg, po administered for 4 weeks relative to control. The class given is functional. On the set-up: scale not given: the % may be the effect or the level left. The gist of the method:
as §4

For data set [14], the system named is Rattus norvegicus. As to the kind of experiment: Antihyperlipidemic activity in HFD-induced hyperlipidemic Charles Foster rat assessed as decrease in serum triglyceride level at 100 mg/kg, po administered for 4 weeks relative to control. The class given is functional. On the set-up: scale not given: the % may be the effect or the level left. The gist of the method: as §4

For data set [15], the system named is Rattus norvegicus. As to the kind of experiment: Antihyperlipidemic activity in HFD-induced hyperlipidemic Charles Foster rat assessed as decrease in plasma VLDL-phospholipid level at 100 mg/kg, po administered for 4 weeks relative to control. On the set-up: scale not given: the % may be the effect or the level left. Type of data set: functional. The gist of the method:
(§5)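 After 4 weeks high-fat feeding plus 4 weeks daily dosing, overnight fast, retro-orbital blood into EDTA tubes. Serum split into VLDL, LDL and HDL by polyanionic precipitation; each fraction assayed for TC, PL, TG and apoprotein (mg/dL plasma). Pooled data from 6 rats/group, mean ± SD, dosed groups compared with high-fat group.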

The test system of data set [16] is Rattus norvegicus. Put plainly: Antihyperlipidemic activity in HFD-induced hyperlipidemic Charles Foster rat assessed as decrease in plasma LDL-triglyceride level at 100 mg/kg, po administered for 4 weeks relative to control. The class given is functional. On the set-up: scale not given: the % may be the effect or the level left. The gist of the method: as §5

Data set [17] has as its system Rattus norvegicus. Put plainly: Antihyperlipidemic activity in HFD-induced hyperlipidemic Charles Foster rat assessed as decrease in plasma LDL-apoprotein level at 100 mg/kg, po administered for 4 weeks relative to control. The class given is functional. On the set-up: scale not given: the % may be the effect or the level left. The gist of the method: as §5
The subject of data set [18] is Rattus norvegicus. As to the kind of experiment: Antihyperlipidemic activity in HFD-induced hyperlipidemic Charles Foster rat assessed as increase in plasma HDL-phospholipid level at 100 mg/kg, po administered for 4 weeks relative to control. Type of data set: functional. In short, it runs like this: as §5
For data set [19], the system named is Rattus norvegicus. As to the kind of experiment: Antihyperlipidemic activity in HFD-induced hyperlipidemic Charles Foster rat assessed as increase in plasma HDL-triglyceride level at 100 mg/kg, po administered for 4 weeks relative to control. Type of data set: functional. In short, it runs like this:
as §5

Data set [20] relates to Rattus norvegicus. As to the kind of experiment: Antihyperlipidemic activity in HFD-induced hyperlipidemic Charles Foster rat assessed as increase in plasma HDL-apoprotein level at 100 mg/kg, po administered for 4 weeks relative to control. Type of data set: functional. In short, it runs like this: as §5
Data set [21] has as its system Rattus norvegicus. Put plainly: Antihyperlipidemic activity in HFD-induced hyperlipidemic Charles Foster rat assessed as reactivation of LPL activity at 100 mg/kg, po administered for 4 weeks relative to control. Type of data set: functional. In short, it runs like this:
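Male Charles Foster rats fed high-fat diet 4 weeks, then diet plus daily dosing 4 weeks. Liver homogenized (10% w/v) in cold 100 mM phosphate buffer pH 7.2; total lipolytic LPL activity read as nmol free fatty acid formed/h/mg protein; pooled data from 6 rats/group, mean ± SD.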

Data set [22] has as its system Rattus norvegicus. As to the kind of experiment: Antihyperlipidemic activity in HFD-induced hyperlipidemic Charles Foster rat assessed as increase in [I125]-LDL catabolism in plasma membrane of liver at 100 mg/kg/day, po administered for 4 weeks. The class given is functional. In short, it runs like this: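 Rats on 8 weeks total of high-fat diet, dosed daily for the last 4 weeks, then sacrificed. Human serum LDL radiolabeled with I125; specific binding to liver plasma membrane preparation measured as receptor-mediated LDL catabolism. Mean ± SD, n = 6.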

The test system of data set [23] is Rattus norvegicus. Put plainly: Antihyperlipidemic activity in HFD-induced hyperlipidemic Charles Foster rat assessed as increase in cholic acid excretion in feces at 100 mg/kg/day, po administered for 4 weeks measured after 30 days relative to control. The class given is functional. In short, it runs like this: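 Rats fed high-fat diet 4 weeks, then diet plus daily dosing 4 weeks. Cholic and deoxycholic acid excreted in feces measured; dosed groups compared with high-fat group, control compared with high-fat group.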

Data set [24] concerns Rattus norvegicus. Put plainly: Toxicity in HFD-induced hyperlipidemic Charles Foster rat assessed as mortality at 100 mg/kg/day, po administered for 4 weeks. The settings on record: in vivo, 672 h. Type of data set: organism-based. On the set-up: route oral. In short, it runs like this:
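Male Charles Foster rats (200−225 g) were fed a high-fat diet for 4 weeks, then dosed at 100 mg/kg/d alongside the same diet for 4 more weeks. Survival was monitored. After an overnight fast, blood was drawn and the animals were sacrificed. Macroscopic inspection and autopsy were then performed, with n = 6 per group.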

On to `CCOC(=O)C(C)Oc1ccc(C(c2cn(CC)c3ccccc23)c2cn(CC)c3ccccc23)cc1` (stereo not drawn), for which the Activity was 22% in the data set on Rattus norvegicus [1]; 23% with Rattus norvegicus [2]; 29 mg/dL in the data set with Rattus norvegicus [3]; 12 nmol/h/mL with Rattus norvegicus [5]; 18 nmol/h/mL in the data set with Rattus norvegicus [6]; “Dose-dependent effect” in the data set on Rattus norvegicus [7]. Also, the Activity entry was “Dose-dependent effect” with Rattus norvegicus [8]; “Non-toxic” in the data set on Rattus norvegicus [9]; 25% with Rattus norvegicus [12]; 24% with Rattus norvegicus [13]; 25% in the data set on Rattus norvegicus [14]; 16% with Rattus norvegicus [15]. Also, the Activity in the data set on Rattus norvegicus [16] is reported as 21%; in the data set with Rattus norvegicus [17] it was 25%; in the data set with Rattus norvegicus [18] it was 13%; with Rattus norvegicus [19], 11%; with Rattus norvegicus [20], 16%; with Rattus norvegicus [21] it was 20%. For the same molecule, the Activity in the data set on Rattus norvegicus [22] is reported as 24%; in the data set with Rattus norvegicus [23], 26%; with Rattus norvegicus [24] it was “Non-toxic”. The percent increase in the data set with Rattus norvegicus [4] came out at 15%. For the same molecule, the result in the data set with Rattus norvegicus [10] and in the data set with Rattus norvegicus [11] was Active.
Consider `CCOC(=O)CCCOc1ccc(C(c2cn(C)c3ccccc23)c2cn(C)c3ccccc23)cc1`, for which the Activity with Rattus norvegicus [1] was 20%; in the data set with Rattus norvegicus [2], 14%; with Rattus norvegicus [3], 29 mg/dL; in the data set on Rattus norvegicus [5], 15 nmol/h/mL; in the data set with Rattus norvegicus [6] it was 21 nmol/h/mL; in the data set on Rattus norvegicus [7], “Dose-dependent effect”. The Activity entry in the data set on Rattus norvegicus [8] was “Dose-dependent effect”; with Rattus norvegicus [9] it was “Non-toxic”; in the data set on Rattus norvegicus [12], 28%; in the data set on Rattus norvegicus [13], 25%; in the data set on Rattus norvegicus [14], 27%; in the data set on Rattus norvegicus [15], 11%. Further, the Activity in the data set with Rattus norvegicus [16] is on record as 25%; in the data set on Rattus norvegicus [17], 21%; in the data set with Rattus norvegicus [18] it was 8%; with Rattus norvegicus [19] it was 14%; with Rattus norvegicus [20], 14%; in the data set on Rattus norvegicus [21], 14%. The Activity is recorded as 18% in the data set with Rattus norvegicus [22], 21% in the data set on Rattus norvegicus [23] and “Non-toxic” with Rattus norvegicus [24]. Also, the percent increase in the data set on Rattus norvegicus [4] is 20%. For the same molecule, the outcome with Rattus norvegicus [10] and with Rattus norvegicus [11] was Active.
